Blank lines part the entries; values can stand above or below the molecule they belong to.
What was measured:
Format in all cases: organism-based
[1] = target: T1, Angiotensin-converting enzyme (Rattus norvegicus) (UniProt P47820); test: Compound was tested for plasma inhibition of Angiotensin I converting enzyme activity in the conscious rat. Expressed as Inhibition of AI pressor response at 4 hr at a dose of 13 mg/kg po; parameters: dose 13 mg/kg
T1 sequence (whole entry): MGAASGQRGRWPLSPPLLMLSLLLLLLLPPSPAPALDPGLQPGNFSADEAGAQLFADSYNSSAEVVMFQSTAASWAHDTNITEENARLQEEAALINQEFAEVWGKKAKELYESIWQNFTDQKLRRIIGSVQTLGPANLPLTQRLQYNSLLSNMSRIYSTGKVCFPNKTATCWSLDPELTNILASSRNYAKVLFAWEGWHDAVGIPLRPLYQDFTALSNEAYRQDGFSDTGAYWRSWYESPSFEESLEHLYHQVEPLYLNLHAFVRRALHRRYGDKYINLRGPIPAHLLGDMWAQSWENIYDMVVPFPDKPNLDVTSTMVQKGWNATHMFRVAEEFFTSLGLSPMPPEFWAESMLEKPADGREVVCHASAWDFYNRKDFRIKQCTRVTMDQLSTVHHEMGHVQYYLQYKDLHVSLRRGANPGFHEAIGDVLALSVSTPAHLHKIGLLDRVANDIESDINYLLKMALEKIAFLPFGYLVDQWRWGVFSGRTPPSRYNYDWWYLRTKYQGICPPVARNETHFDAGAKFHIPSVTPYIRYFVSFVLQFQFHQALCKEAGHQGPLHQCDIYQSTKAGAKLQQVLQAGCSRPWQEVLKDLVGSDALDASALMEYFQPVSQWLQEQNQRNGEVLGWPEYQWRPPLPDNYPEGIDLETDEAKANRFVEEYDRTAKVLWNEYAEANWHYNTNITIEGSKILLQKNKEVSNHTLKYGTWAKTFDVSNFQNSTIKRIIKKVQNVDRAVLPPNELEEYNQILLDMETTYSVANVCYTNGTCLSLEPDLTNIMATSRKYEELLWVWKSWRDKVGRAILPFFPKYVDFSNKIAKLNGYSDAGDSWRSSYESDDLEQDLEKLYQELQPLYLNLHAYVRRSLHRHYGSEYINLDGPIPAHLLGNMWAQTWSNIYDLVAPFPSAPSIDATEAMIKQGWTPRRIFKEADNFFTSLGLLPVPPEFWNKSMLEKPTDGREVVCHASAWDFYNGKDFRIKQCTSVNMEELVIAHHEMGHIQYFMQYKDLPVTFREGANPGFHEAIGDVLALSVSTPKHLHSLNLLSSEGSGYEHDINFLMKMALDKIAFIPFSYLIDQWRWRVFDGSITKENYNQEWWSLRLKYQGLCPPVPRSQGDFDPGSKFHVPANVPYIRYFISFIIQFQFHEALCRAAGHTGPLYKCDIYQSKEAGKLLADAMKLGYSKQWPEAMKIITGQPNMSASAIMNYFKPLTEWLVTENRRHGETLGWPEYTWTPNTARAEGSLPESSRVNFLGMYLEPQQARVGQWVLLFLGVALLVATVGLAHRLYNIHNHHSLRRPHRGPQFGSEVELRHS
In short: (§1)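 Male conscious normotensive Sprague-Dawley rats (275-390 g), fitted under methohexital (75 mg/kg ip) with femoral arterial and venous catheters for direct blood pressure. Next day, pressor responses to three angiotensin-I challenges (300 ng/kg iv) were recorded. Compound was then given po and AI challenge repeated at scheduled times. Each post-dose response was compared with the mean of the three initial responses.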

[2] = target: T1, Angiotensin-converting enzyme (Rattus norvegicus); test: Compound was tested for plasma inhibition of Angiotensin I converting enzyme activity in the conscious rat. Expressed as Inhibition of AI pressor response at 6 hr at a dose of 13 mg/kg po; parameters: dose 13 mg/kg; in short: as §1
[3] = target: T1, Angiotensin-converting enzyme (Rattus norvegicus); test: Compound was tested for plasma inhibition of Angiotensin I converting enzyme activity in the conscious rat. Expressed as Inhibition of AI pressor response at 1 hr at a dose of 13 mg/kg po; parameters: dose 13 mg/kg; in short: as §1
[4] = target: T1, Angiotensin-converting enzyme (Rattus norvegicus); test: Compound was tested for plasma inhibition of Angiotensin I converting enzyme activity in the conscious rat. Expressed as Inhibition of AI pressor response at 2 hr at a dose of 13 mg/kg po; parameters: dose 13 mg/kg; in short: as §1
[5] = target: T1, Angiotensin-converting enzyme (Rattus norvegicus); test: Compound was tested for plasma inhibition of Angiotensin I converting enzyme activity in the conscious rat. Expressed as Inhibition of AI pressor response at 1 hr at a dose of 12 mg/kg po; parameters: dose 12 mg/kg
In short: (§2)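 Male conscious normotensive Sprague-Dawley rats (275-390 g), given femoral arterial and venous catheters under methohexital sodium (75 mg/kg ip) anesthesia. Next day, pressor responses to three angiotensin-I challenges (300 ng/kg iv) recorded by direct arterial pressure. Compound then dosed orally, and AI challenge repeated at set times. Each post-dose response compared with the mean of the three baseline responses, giving % inhibition.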

[6] = target: T1, Angiotensin-converting enzyme (Rattus norvegicus); test: Compound was tested for plasma inhibition of Angiotensin I converting enzyme activity in the conscious rat. Expressed as Inhibition of AI pressor response at 2 hr at a dose of 12 mg/kg po; parameters: dose 12 mg/kg; in short: as §2
[7] = target: T1, Angiotensin-converting enzyme (Rattus norvegicus); test: Compound was tested for plasma inhibition of Angiotensin I converting enzyme activity in the conscious rat. Expressed as Inhibition of AI pressor response at 4 hr at a dose of 12 mg/kg po; parameters: dose 12 mg/kg; in short: as §2
[8] = target: T1, Angiotensin-converting enzyme (Rattus norvegicus); test: Compound was tested for plasma inhibition of Angiotensin I converting enzyme activity in the conscious rat. Expressed as Inhibition of AI pressor response at 6 hr at a dose of 12 mg/kg po; parameters: dose 12 mg/kg
In short: (§3)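 Male conscious normotensive Sprague-Dawley rats (275-390 g), prepared under methohexital sodium (75 mg/kg ip) with femoral arterial and venous catheters. The next day, pressor responses to three angiotensin-I challenges (300 ng/kg iv) were recorded. Compound was then given orally and angiotensin-I challenges were repeated at set times. Percent inhibition is relative to the mean of the three baseline responses.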

[9] = target: T1, Angiotensin-converting enzyme (Rattus norvegicus); test: Compound was tested for plasma inhibition of Angiotensin I converting enzyme activity in the conscious rat. Expressed as Inhibition of AI pressor response at 4 hr at a dose of 13.3 mg/kg po; parameters: dose 13.3 mg/kg; in short: as §3
[10] = target: T1, Angiotensin-converting enzyme (Rattus norvegicus); test: Compound was tested for plasma inhibition of Angiotensin I converting enzyme activity in the conscious rat. Expressed as Inhibition of AI pressor response at 2 hr at a dose of 13.3 mg/kg po; parameters: dose 13.3 mg/kg; in short: as §2
[11] = target: T1, Angiotensin-converting enzyme (Rattus norvegicus); test: Compound was tested for plasma inhibition of Angiotensin I converting enzyme activity in the conscious rat. Expressed as Inhibition of AI pressor response at 6 hr at a dose of 13.3 mg/kg po; parameters: dose 13.3 mg/kg; in short: as §3
[12] = target: T1, Angiotensin-converting enzyme (Rattus norvegicus); test: Compound was tested for plasma inhibition of Angiotensin I converting enzyme activity in the conscious rat. Expressed as Inhibition of AI pressor response at 1 hr at a dose of 13.3 mg/kg po; parameters: dose 13.3 mg/kg; in short: as §2
[13] = target: T1, Angiotensin-converting enzyme (Rattus norvegicus); test: Compound was tested for plasma inhibition of Angiotensin I converting enzyme activity in the conscious rat. Expressed as Inhibition of AI pressor response at 2 hr at a dose of 13.4 mg/kg po; parameters: dose 13.4 mg/kg; in short: as §2
[14] = target: T1, Angiotensin-converting enzyme (Rattus norvegicus); test: Compound was tested for plasma inhibition of Angiotensin I converting enzyme activity in the conscious rat. Expressed as Inhibition of AI pressor response at 6 hr at a dose of 13.4 mg/kg po; parameters: dose 13.4 mg/kg; in short: as §3
[15] = target: T1, Angiotensin-converting enzyme (Rattus norvegicus); test: Compound was tested for plasma inhibition of Angiotensin I converting enzyme activity in the conscious rat. Expressed as Inhibition of AI pressor response at 4 hr at a dose of 13.4 mg/kg po; parameters: dose 13.4 mg/kg; in short: as §3
[16] = target: T1, Angiotensin-converting enzyme (Rattus norvegicus); test: Compound was tested for plasma inhibition of Angiotensin I converting enzyme activity in the conscious rat. Expressed as Inhibition of AI pressor response at 1 hr at a dose of 13.4 mg/kg po; parameters: dose 13.4 mg/kg; in short: as §2
[17] = target: T1, Angiotensin-converting enzyme (Rattus norvegicus); test: Compound was tested for plasma inhibition of Angiotensin I converting enzyme activity in the conscious rat. Expressed as Inhibition of AI pressor response at 1 hr at a dose of 12.3 mg/kg po; parameters: dose 12.3 mg/kg; in short: as §2
[18] = target: T1, Angiotensin-converting enzyme (Rattus norvegicus); test: Compound was tested for plasma inhibition of Angiotensin I converting enzyme activity in the conscious rat. Expressed as Inhibition of AI pressor response at 4 hr at a dose of 12.3 mg/kg po; parameters: dose 12.3 mg/kg; in short: as §2
[19] = target: T1, Angiotensin-converting enzyme (Rattus norvegicus); test: Compound was tested for plasma inhibition of Angiotensin I converting enzyme activity in the conscious rat. Expressed as Inhibition of AI pressor response at 2 hr at a dose of 12.3 mg/kg po; parameters: dose 12.3 mg/kg; in short: as §2
[20] = target: T1, Angiotensin-converting enzyme (Rattus norvegicus); test: Compound was tested for plasma inhibition of Angiotensin I converting enzyme activity in the conscious rat. Expressed as Inhibition of AI pressor response at 6 hr at a dose of 12.3 mg/kg po; parameters: dose 12.3 mg/kg; in short: as §3

Structure (SMILES): CCOC(=O)[C@H](Cc1ccc(O)cc1)NC(=O)C1(NC(=O)[C@H](SC(=O)C2CCCC2)C(C)C)CCCC1
inhibition [1]: 55%
inhibition [2]: 38%
inhibition [3]: 34%
inhibition [4]: 33%

Structure (SMILES): CCOC(=O)[C@H](Cc1ccc(OC(=O)C(C)C)cc1)NC(=O)C1(NC(=O)[C@H](SC(C)=O)C(C)C)CCCC1
inhibition [13]: 75%
inhibition [14]: 46%
inhibition [15]: 63%
inhibition [16]: 73%

Structure (SMILES): CCCOc1ccc(C[C@H](NC(=O)C2(NC(=O)[C@H](SC(C)=O)C(C)C)CCCC2)C(=O)OCC)cc1
inhibition [17]: 90%
inhibition [18]: 72%
inhibition [19]: 80%
inhibition [20]: 68%

The next lines start with the values.

inhibition [5]: 68%
inhibition [6]: 75%
inhibition [7]: 67%
inhibition [8]: 59%
Structure (SMILES): C=CCOC(=O)[C@H](Cc1ccc(O)cc1)NC(=O)C1(NC(=O)[C@H](SC(C)=O)C(C)C)CCCC1

inhibition [9]: 8%
inhibition [10]: 11%
inhibition [11]: 12%
inhibition [12]: 10%
Structure (SMILES): CCOC(=O)[C@H](Cc1ccc(O)cc1)NC(=O)C1(NC(=O)[C@H](SC(=O)c2ccccn2)C(C)C)CCCC1
